Shown are actives, neighbours in structure and some others; about 4.1% of the full set was active somewhere.
KCNQ1 block – human KCNQ1 channel inhibition; CHO-K1 KCNQ1, FluxOR thallium flux fluorescence; active compounds read high; hit rate 1.3% among 310,000; AID 2642; B-score at 10 µM;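 active means compounds whose thallium flux B-score, printed positive for inhibition, exceeds three library SD while starting fluorescence stays within three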;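 further: channel opened by potassium depolarization with thallium stimulus after 20 min compound exposure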
KCNK9 inh – human KCNK9 channel inhibition | Q9NPC2 | HEK293 KCNK9, FluxOR thallium flux fluorescence; active compounds read low | B-score at 10 µM | hit rate 1.2% among 310,000;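 active means ratio B-score over 3 SD below the library mean, with starting fluorescence within 5 SD of its mean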;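 further: negative B-score means less thallium flux so channel inhibition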
KCNK3 inh – human KCNK3 channel inhibition, primary screen; CHO-KCNK3 thallium flux, FluxOR fluorescence; active compounds read low; hit rate 0.84% among 340,000; O14649; B-score at 10 µM;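 active means B-score under library mean minus 4 SD, starting fluorescence ratio at most library mean plus 5 SD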;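 further: more negative B-score means stronger inhibition of thallium flux through KCNK3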
Cl transport mod – KCC2 (human) Cl- transport modulation. Q9H2X9. KCC2 cells, thallium flux FluoZin-2 fluorescence. B-score of Tl+ flux slope (higher = more flux/activation; lower = inhibition) at 10 µM. hit rate 2.2% among 190,000. AID 1456;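 active means thallium flux slope and its plate-corrected score both differing from the plate sample mean at a set confidence after two filtering rounds, in either direction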;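 further: slope of fluorescence scaled to starting intensity during 10 to 20 s after thallium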
KCNQ1 pot – potentiates or activates the human KCNQ1 potassium channel; P51787; CHO-K1 KCNQ1, thallium flux FluxOR fluorescence; active compounds read high; B-score at 10 µM; hit rate 0.35% among 310,000;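 active means fluorescence ratio B-score, a plate-corrected score, at least three library SD, with initial intensity B-score within 5 SD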
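assay system = CHO-K1 cells stably expressing KCNQ1 | medium = assay buffer, equal DMSO in all wells | timing = 37 °C overnight plating, 90-min dark dye load, 20-min compound pretreatment | measured by = kinetic FluxOR thallium fluorescence, 10-s 1-Hz baseline, 110-s post-stimulus read | measure = fluorescence change relative to baseline, converted to B score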
hERG rescue – shields human hERG channel from block by proarrhythmic agents; activation (rescue from dofetilide block), less the hit threshold, % at 10 µM; AID 1511; Q12809; CHO-hERG, FluxOR thallium flux, dofetilide IC70 present; hit rate 0.51% among 310,000;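 active means activation above the mean of controls blocked by dofetilide plus 5 SD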;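 further: thallium influx through hERG after potassium depolarization seen as dye fluorescence rise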
KCC2 sec1 – confirmation of human KCC2 transport modulators. shares compounds with Cl transport mod. HEK293-KCC2, thallium flux, FluoZin2 fluorescence; active compounds read high. normalised thallium flux (F/F0 slope) at 10 µM. hit rate 15% among 3,700;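 active means thallium flux slope above the same plate's solvent-only control mean plus 3 SD; inconclusive means the two replicate wells disagree; inactive means no significant difference from solvent-only control wells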
KCC2 bumet counter – thallium flux persisting under bumetanide in KCC2 cells, counter-screen secondary assay. shares compounds with Cl transport mod. normalized thallium flux at 10 µM. HEK293-KCC2 + bumetanide/ouabain, thallium flux FluoZin2; active compounds read high. hit rate 49% among 3,700. AID 1714;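 active means thallium entry rate above the same plate's blocked-transporter control wells by more than 3 SD; inconclusive means the two repeat wells disagree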;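 further: raw slope of fluorescence over initial fluorescence between 10 and 20 s after thallium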
KCC2 sec2 – KCC2 (human) modulation, second secondary assay. shares compounds with Cl transport mod. HEK293-KCC2, thallium flux FluoZin2 fluorescence; actives lie on both sides; F/F0 rise rate, 10–20 s post-thallium. normalized thallium flux at 10 µM. hit rate 23% among 3,700. AID 1715;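 active means thallium flux slope more than 3 SD above or below the plate's solvent-only control mean, mostly below; inconclusive means the two repeat wells disagreed; inactive means no significant shift from solvent-only controls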
HEK293 Tl flux – counter-screen for KCC2 modulators: effect in parental HEK293 cells. shares compounds with Cl transport mod. thallium flux FluoZin2, ouabain; baseline-ratio fluorescence slope, 10–20 s after thallium. thallium flux rate (normalised fluorescence) at 10 µM. hit rate 46% among 3,700. AID 1716;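 active means thallium flux rate significantly above the same plate's solvent-only control wells, beyond their mean plus 3 SD; inconclusive means the two replicate wells gave conflicting results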
KCC2 ouabain – modulates human KCC2 on retest with ouabain; shares compounds with Cl transport mod; HEK293-KCC2, thallium flux FluoZin2 fluorescence; bidirectional: low = inhibitor, high = activator; raw Tl+ flux slope (below DMSO = inhibition, above = activation) at 10 µM; hit rate 48% among 3,700; AID 1717;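 active means thallium flux slope beyond 3 SD from same-plate DMSO control mean in most replicates, usually higher, sometimes lower; inconclusive means repeat tests gave conflicting results; inactive means no significant difference from controls in most replicates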;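 further: slope of initial-normalized fluorescence between seconds 10 and 20 after thallium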
HEK counter2 – counter-screen for KCC2 modulators: effect in parental HEK293 cells | shares compounds with Cl transport mod | thallium flux FluoZin-2 fluorescence slope | thallium flux slope at 10 µM | hit rate 33% among 3,700;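 active means thallium flux slope above the same plate's solvent-control mean plus 3 SD in both duplicate wells; inconclusive means duplicate wells that disagreed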;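 further: run without ouabain in cells lacking the KCC2 cotransporter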
KCNQ1 block val – reconfirmed blocker of the human KCNQ1 potassium channel; hit rate 93% among 1,600; shares compounds with KCNQ1 block; KCNQ1 cell line, FluxOR thallium flux fluorescence; inhibition, % at 10 µM;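 active means primary screen active, with duplicate mean exceeding buffer control mean plus 3 SD of buffer wells, cut at about 28% in these data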
CHO KCNQ1 ctr – KCNQ1 inhibitor counter-screen hit in parental CHO cells | fluorescence ratio (Tl flux) at 10 µM | parental CHO-K1, FluxOR thallium flux fluorescence ratio; active compounds read low; zero means no signal rise above baseline | shares compounds with KCNQ1 block | hit rate 21% among 1,600;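 active means mean of duplicate thallium-flux fluorescence ratios in parental host cells more than 5 SD below the buffer control mean, cut at about 0.38 in these data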;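 further: ratio is peak minus minimum fluorescence divided by baseline fluorescence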
KCNQ2 spec – rat KCNQ2 inhibition in KCNQ1 inhibitor specificity screen | AID 651746 | KCNQ2 cells, FluxOR thallium flux fluorescence | inhibition, % at 10 µM | shares compounds with KCNQ1 block | hit rate 71% among 1,600;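 active means mean percent inhibition of the KCNQ2 thallium signal more than 5 SD above the buffer-only control wells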;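 further: KCNQ2 expressed in CHO cells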
KCNQ1-KCNE1 inh – KCNQ1 inhibitor that also blocks human KCNQ1/KCNE1 channel. shares compounds with KCNQ1 block. KCNQ1/KCNE1 cells, FluxOR thallium flux fluorescence. inhibition, % at 10 µM. hit rate 77% among 1,600. AID 652147;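 active means mean percent inhibition of duplicate wells above the buffer-only control mean plus 3 SD of those controls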
KCNK9 block conf – human KCNK9 inhibitor confirmation | shares compounds with KCNK9 inh | HEK293 KCNK9 cells, FluxOR thallium flux fluorescence | inhibition, % at 10 µM | hit rate 43% among 4,900 | AID 492992;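 active means thallium signal inhibited by more than 5 SD of the compound-free buffer control wells, on both duplicate plates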
Kir21 sel – selectivity of KCNK9 modulators against mouse Kir2.1; shares compounds with KCNK9 inh; Kir2.1 cells, FluxOR thallium flux fluorescence; inhibition, % at 10 µM; hit rate 4% among 4,900;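 active means thallium signal drop more than 5 SD beyond the mean of the no-compound control wells, seen in both duplicate plates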;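 further: signal is fluorescence rise after thallium addition divided by baseline fluorescence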
KCNK9 uninduced – second counter-screen for KCNK9 modulators: effect in non-induced cells; shares compounds with KCNK9 inh; non-induced KCNK9-HEK293, FluxOR thallium flux; inhibition, % at 10 µM; hit rate 40% among 4,900; AID 492997;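 active means thallium signal drop beyond 5 SD of the untreated control mean, on both duplicate plates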
Large screens that a line does not name were inactive (follow-up assays come after a bar, where shown).

COC/C=C/C1=CC2=CC(=O)C(C)(OC(=O)c3cnc4ccccc4n3)C(=O)C2=CN1C1CCCC1 (stereo not drawn)	none (no result: KCNK3 inh, Cl transport mod)
O=S(=O)(c1ccc(Br)s1)N1CCN(Cc2ccc3c(c2)OCO3)CC1	none | KCNK9 block conf inactive | Kir21 sel inactive | KCNK9 uninduced inactive
COc1cccc(Cn2cnc3c(NS(=O)(=O)c4cc(Cl)ccc4Cl)c(C)c(C)cc32)c1	KCNK9 inh -15.5, KCNK3 inh -9.48 (no result: Cl transport mod) | KCC2 sec1 inactive | KCC2 bumet counter 0.00913 | KCC2 sec2 inactive | HEK293 Tl flux inconclusive | KCC2 ouabain inactive | HEK counter2 inconclusive | KCNK9 block conf 64.0% | Kir21 sel inactive | KCNK9 uninduced inactive
COc1cc(/C=C2\SC(=S)N(NS(=O)(=O)c3ccc(C)cc3)C2=O)cc(OC)c1OC	Cl transport mod 7.82 | KCC2 sec1 inactive | KCC2 bumet counter 0.022 | KCC2 sec2 inactive | HEK293 Tl flux 0.0143 | KCC2 ouabain inactive | HEK counter2 inactive | KCNK9 block conf inactive | Kir21 sel inactive | KCNK9 uninduced inactive
COc1ccccc1/C=C/C=N\N1CCN(Cc2ccccc2Cl)CC1	none | KCNK9 block conf inactive | Kir21 sel inactive | KCNK9 uninduced inactive
CC1Cc2ccccc2N1C(=O)CCn1c(=O)sc2ccccc21 (stereo not drawn)	Cl transport mod -1.7 | KCC2 sec1 0.00407 | KCC2 bumet counter 0.00325 | KCC2 sec2 0.0213 | HEK293 Tl flux inconclusive | KCC2 ouabain 0.0127 | HEK counter2 inconclusive | KCNK9 block conf inactive | Kir21 sel inactive | KCNK9 uninduced inactive
COc1ccc(NC(=O)CSc2nnc(NC(=O)C3CC3)s2)cc1OC	none (no result: Cl transport mod)
O=C(O)C(Cc1ccccc1[N+](=O)[O-])N1C(=O)c2ccccc2C1=O (stereo not drawn)	none (no result: KCNQ1 block, KCNK9 inh, Cl transport mod, KCNQ1 pot, hERG rescue)
Cc1cc(C)n(-c2nc(SCCN(C)C)c3c4c(sc3n2)CCCC4)n1	KCNQ1 block 14, KCNK9 inh -9.75, Cl transport mod 6.16 | KCC2 sec1 inactive | KCC2 bumet counter 0.0199 | KCC2 sec2 inactive | HEK293 Tl flux 0.0138 | KCC2 ouabain 0.0253 | HEK counter2 0.016 | KCNQ1 block val 87.5 | CHO KCNQ1 ctr inactive | KCNQ2 spec 108.7% | KCNQ1-KCNE1 inh 112.5% | KCNK9 block conf 44.0% | Kir21 sel 43.5% | KCNK9 uninduced 27.5%
CC1CCCN(c2nc3nonc3nc2N2CCCC(C)C2)C1 (stereo not drawn)	none
O=C(N/N=C/c1ccc(N2CCOCC2)s1)c1ccccc1Cl	none
CC(/C=C1\SC(=S)N(NS(=O)(=O)c2ccc(C)cc2)C1=O)=C\c1ccccc1	Cl transport mod 99.2, KCNQ1 pot 39 | KCC2 sec1 inactive | KCC2 bumet counter 0.101 | KCC2 sec2 0.0716 | HEK293 Tl flux 0.0831 | KCC2 ouabain 0.0805 | HEK counter2 0.0712 | KCNK9 block conf inactive | Kir21 sel inactive | KCNK9 uninduced inactive
O=S(=O)(Nc1c(S(=O)(=O)c2ccccc2)c2nc3ccccc3nc2n1C1CCCCC1)c1ccccc1	Cl transport mod -4.33 | KCC2 sec1 inactive | KCC2 bumet counter inactive | KCC2 sec2 inactive | HEK293 Tl flux inactive | KCC2 ouabain inconclusive | HEK counter2 inactive | KCNK9 block conf inactive | Kir21 sel inactive | KCNK9 uninduced inactive
CCn1c(SCC#N)nc2c(c1=O)C1(CCCC1)Cc1ccccc1-2	KCNK9 inh -11.5, Cl transport mod 16.8 | KCC2 sec1 0.0148 | KCC2 bumet counter 0.0576 | KCC2 sec2 inactive | HEK293 Tl flux inconclusive | KCC2 ouabain 0.0395 | HEK counter2 inconclusive | KCNK9 block conf 47.0% | Kir21 sel inactive | KCNK9 uninduced inactive
CCC1=NN2C(=N)/C(=C\c3cccn3-c3cccc(Cl)c3)C(=O)N=C2S1	Cl transport mod 8.8 | KCC2 sec1 inactive | KCC2 bumet counter 0.0503 | KCC2 sec2 inconclusive | HEK293 Tl flux 0.0209 | KCC2 ouabain 0.0263 | HEK counter2 0.0212 | KCNK9 block conf inactive | Kir21 sel inactive | KCNK9 uninduced inactive
CC(/C=C1\SC(=S)N(C(C(=O)O)C(C)C)C1=O)=C\c1ccccc1 (stereo not drawn)	Cl transport mod -3.27 | KCC2 sec1 inactive | KCC2 bumet counter inactive | KCC2 sec2 0.0248 | HEK293 Tl flux inactive | KCC2 ouabain inconclusive | HEK counter2 inactive | KCNK9 block conf inactive | Kir21 sel inactive | KCNK9 uninduced inactive
